# Source: ChEMBL document CHEMBL4680121, “Development of (4-methoxyphenyl)-1H-tetrazol-5-amine regioisomers as a new class of selective antitubercular agents” (Eur J Med Chem, 2020)
# Key:
# [1] = test system: Mycobacterium tuberculosis; assay: Antitubercular activity against Mycobacterium tuberculosis Spec.192 assessed as fractional inhibitory concentration index in presence of 1/2 x MIC streptomycin incubated for 14 days by MABA method; type: functional; conditions: time 14 day
# Method in brief: (§1)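 Interaction analysis in Middlebrook 7H9 with 10% OADC. Combination MICs came from mixing the derivative (1 to 1/32 MIC) with the reference drug at 1/2 MIC, and the reverse, after 14 days at 37 °C with McFarland 1 inoculum. FICI was calculated from the combination MIC values and the MICs alone.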
# [2] = test system: Mycobacterium tuberculosis; assay: Antitubercular activity against Mycobacterium tuberculosis Spec.192 assessed as fractional inhibitory concentration index in presence of 1/2 x MIC isoniazid incubated for 14 days by MABA method; type: functional; conditions: time 14 day; method in brief: as §1
# [3] = test system: Mycobacterium tuberculosis; assay: Antitubercular activity against Mycobacterium tuberculosis H37Rv ATCC 25618 assessed as fractional inhibitory concentration index incubated for 14 days in presence of 1/2 x MIC isoniazid by MABA method; type: functional; conditions: time 14 day; method in brief: as §1
# [4] = test system: Staphylococcus epidermidis; assay: Antibacterial activity against Staphylococcus epidermidis ATCC 12228 assessed as bacterial growth inhibition measured after 18 hrs by two-fold serial microdilution method; type: functional
# Method in brief: (§2)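 Two-fold serial broth microdilution in MH II medium following modified CLSI procedures. Compounds were dissolved in DMSO and diluted in medium to at most 1% solvent, tested from 0.03125 to 512 μg/ml. Final inoculum 10^6 CFU/ml. MIC was taken as the lowest concentration with no visible growth after 18 h at 35 °C.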
# V79 [5] = assay: Cytotoxicity against Chinese Hamster V79 cells assessed as reduction in cell viability measured after 72 hrs by MTT assay; type: cell-based; conditions: Cricetulus griseus, V79, 72 h
# Method in brief: (§3)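 MTT viability assay on cells grown in DMEM with 10% heat-inactivated FBS, penicillin/streptomycin and 20 mM HEPES at 37 °C/5% CO2. Cells were seeded at 1×10^4 per well and allowed to adhere for 24 h, then the medium was refreshed. Compounds were added at 20–140 μM for 72 h at 37 °C, followed by MTT (0.5 mg/mL in serum-free medium) for 4 h. Untreated cells served as control. IC50 is the concentration giving 50% growth inhibition versus control.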
# [6] = test system: Mycobacterium tuberculosis; assay: Antitubercular activity against Mycobacterium tuberculosis H37Rv ATCC 25618 assessed as ethambutol MIC incubated for 14 days in presence of ethambutol by MABA method; type: functional; conditions: H37Rv ATCC 25618, 336 h, time 14 day
# Method in brief: (§4)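 In Middlebrook 7H9 with 10% OADC, the reference drug (INH, RMP, SM or EMB) at 1 to 1/32 of its MIC alone was mixed with the test derivative fixed at 1/2 its MIC. 4 ml samples were inoculated with McFarland 1 suspension and incubated 14 days at 37 °C. MIC is the lowest drug concentration in combination that inhibited growth.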
# [7] = test system: Mycobacterium tuberculosis; assay: Antitubercular activity against Mycobacterium tuberculosis H37Rv ATCC 25618 assessed as isoniazid MIC incubated for 14 days in presence of isoniazid by MABA method; type: functional; conditions: H37Rv ATCC 25618, 336 h, time 14 day; method in brief: as §4
# [8] = test system: Staphylococcus epidermidis; assay: Antibacterial activity against Staphylococcus epidermidis ATCC 35984/RP62A assessed as bacterial growth inhibition measured after 18 hrs by two-fold serial microdilution method; type: functional; method in brief: as §2
# V79 [9] = assay: Cytotoxicity against Chinese Hamster V79 cells assessed as reduction in cell viability at 100 uM measured after 72 hrs by MTT assay; type: cell-based, Cricetulus griseus; conditions: v79, 72 h; method in brief: as §3
# Pseudomonas aeruginosa = assay: Antibacterial activity against Pseudomonas aeruginosa NCTC 6749 assessed as bacterial growth inhibition measured after 18 hrs by two-fold serial microdilution method; type: functional; method in brief: as §2
# [10] = test system: Mycobacterium tuberculosis; assay: Antitubercular activity against Mycobacterium tuberculosis H37Rv ATCC 25618 assessed as rifampicin MIC incubated for 14 days in presence of rifampicin by MABA method; type: functional; conditions: H37Rv ATCC 25618, 336 h, time 14 day; method in brief: as §4
# [11] = test system: Mycobacterium tuberculosis; assay: Antitubercular activity against Mycobacterium tuberculosis Spec.192 assessed as streptomycin MIC incubated for 14 days in presence of streptomycin by MABA method; type: functional; conditions: Mycobacterium tuberculosis, 192, 336 h; time 14 day; method in brief: as §4
# [12] = test system: Mycolicibacterium fortuitum; assay: Antibacterial activity against Mycobacterium fortuitum assessed as inhibition of microbial growth incubated for 1 week by MABA method; type: functional; conditions: 168 h, time 1 weeks
# Method in brief: (§5)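 Microplate Alamar Blue assay using two-fold serial microdilution in Middlebrook 7H9 broth with 10% OADC, compounds 0.125–512 µg/ml from DMSO stocks. Inoculum came from fresh LJ culture, was adjusted to McFarland 1 and diluted 1:20. Plates were incubated 1 week at 37 °C, Alamar blue was added and plates were re-incubated 24 h. MIC was the lowest concentration preventing the blue-to-pink change. Each plate carried growth and sterile controls.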
# Mycobacterium kansasii = assay: Antibacterial activity against Mycobacterium kansasii assessed as inhibition of microbial growth incubated for 1 week by MABA method; type: functional; conditions: 168 h, time 1 weeks; method in brief: as §5
# Escherichia coli = assay: Antibacterial activity against Escherichia coli ATCC 25922 assessed as bacterial growth inhibition measured after 18 hrs by two-fold serial microdilution method; type: functional; method in brief: as §2
# [13] = test system: Mycobacterium tuberculosis; assay: Antitubercular activity against Mycobacterium tuberculosis Spec.192 assessed as reduction in bacterial growth incubated for 14 days in presence of 1/2 x MIC isoniazid by MABA method; type: functional; conditions: Mycobacterium tuberculosis, 192, 336 h; time 14 day
# Method in brief: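 Checkerboard-type combination in Middlebrook 7H9 with 10% OADC. The test derivative at 1 to 1/32 of its MIC alone was mixed with the reference drug fixed at 1/2 its MIC. 4 ml samples were inoculated with McFarland 1 suspension and incubated 14 days at 37 °C. MIC is the lowest derivative concentration in combination that inhibited growth in liquid medium.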
# Klebsiella pneumoniae = assay: Antibacterial activity against Klebsiella pneumoniae ATCC 10031 assessed as bacterial growth inhibition measured after 18 hrs by two-fold serial microdilution method; type: functional; method in brief: as §2
# [14] = test system: Mycobacterium tuberculosis; assay: Antitubercular activity against Mycobacterium tuberculosis Spec.192 assessed as rifampicin MIC incubated for 14 days in presence of rifampicin by MABA method; type: functional; conditions: Mycobacterium tuberculosis, 192, 336 h; time 14 day; method in brief: as §4
# Caco-2 = assay: Cytotoxicity against human Caco-2 cells assessed as LDH release at 100 uM incubated for 72 hrs by LDH assay; type: cell-based; conditions: caco-2, 72 h
# Method in brief: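 LDH release measured with a kit after 72 h exposure to 100 μM compound. Cells were seeded at 1×10^4 per well in DMEM or EMEM with 2% FBS. Absorbance was read at 490 nm. Release (%) = (A sample − A low control)/(A high control − A low control) × 100, with the Triton X-100 (1%) control taken as 100% release. Values are mean ± SD of three independent experiments run in triplicate.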
# [15] = test system: Mycobacterium tuberculosis; assay: Antitubercular activity against Mycobacterium tuberculosis Spec.192 assessed as ethambutol MIC incubated for 14 days in presence of ethambutol by MABA method; type: functional; conditions: Mycobacterium tuberculosis, 192, 336 h; time 14 day; method in brief: as §4
# [16] = test system: Staphylococcus epidermidis; assay: Antibacterial activity against Staphylococcus epidermidis ATCC 1457 assessed as bacterial growth inhibition measured after 18 hrs by two-fold serial microdilution method; type: functional; method in brief: as §2
# [17] = test system: Mycobacterium tuberculosis; assay: Antitubercular activity against Mycobacterium tuberculosis H37Rv ATCC 25618 assessed as fractional inhibitory concentration index incubated for 14 days in presence of 1/2 x MIC rifampicin by MABA method; type: functional; conditions: time 14 day; method in brief: as §1
# Mycobacterium avium = assay: Antimycobacterial activity against Mycobacterium avium assessed as inhibition of microbial growth incubated for 1 week by MABA method; type: functional; conditions: 168 h, time 1 weeks
# Method in brief: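 Microplate Alamar Blue assay in Middlebrook 7H9 broth with 10% OADC. Inoculum from fresh LJ culture was adjusted to McFarland 1 and diluted 1:20. DMSO stocks were two-fold serially diluted to final 0.125–512 µg/ml, with growth and sterile controls. Plates ran 1 week at 37 °C, then Alamar blue was added for 24 h. MIC is the lowest concentration preventing the blue-to-pink change.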
Structure (SMILES),fractional inhibitory concentration index (FICI) [1],fractional inhibitory concentration index (FICI) [2],fractional inhibitory concentration index (FICI) [3],MIC [4],IC50 (V79 [5]),MIC [6],MIC [7],MIC [8],Activity (V79 [9]),MIC (Pseudomonas aeruginosa),MIC [10],MIC [11],MIC [12],MIC (Mycobacterium kansasii),MIC (Escherichia coli),MIC [13],MIC (Klebsiella pneumoniae),MIC [14],Activity (Caco-2),MIC [15],further results
COc1ccc(-n2nnnc2Nc2cccc(Br)c2)cc1,0.5,4.125,4.125,> 256 µg/mL,241 µM,1 µg/mL,0.5 µg/mL,> 256 µg/mL,Non-Toxic,> 256 µg/mL,0.25 µg/mL,0.25 µg/mL,256 µg/mL,512 µg/mL,> 256 µg/mL,0.25 µg/mL,> 256 µg/mL,0.25 µg/mL,< 17%,1 µg/mL,MIC [16]: > 256 µg/mL; fractional inhibitory concentration index (FICI) [17]: 0.5; MIC (Mycobacterium avium): 256 µg/mL
COc1ccc(-n2nnnc2Nc2ccc(Br)cc2)cc1,0.375,4.125,4.125,256 µg/mL,212 µM,1 µg/mL,0.5 µg/mL,> 256 µg/mL,Non-Toxic,> 256 µg/mL,0.25 µg/mL,0.25 µg/mL,> 512 µg/mL,512 µg/mL,> 256 µg/mL,0.25 µg/mL,> 256 µg/mL,0.25 µg/mL,Non-Toxic,1 µg/mL,MIC [16]: > 256 µg/mL; fractional inhibitory concentration index (FICI) [17]: 0.5; MIC (Mycobacterium avium): 512 µg/mL
